Experimental data reported in ChEMBL document CHEMBL1133703, “Inhibitors of topoisomerase II based on the benzodiimidazole and dipyrroloimidazobenzimidazole ring systems: controlling DT-diaphorase reductive inactivation with steric bulk” (2000).

How the values were obtained:
Type in all cases: functional
Settings in all cases: Homo sapiens
NSCLC = assay: Lethal concentration was determined against NSC lung cancer cell line
Method in brief: (§1)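 NCI 60-cell-line in vitro screen run at the National Cancer Institute on a submitted sample of about 5 mg. The screen yields mean graph data: LC50 (50% lethal concentration), GI50 and TGI. The LC50 values reported are averages over the cell lines of each cancer type.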

Renal cancer cell line = assay: Lethal concentration was determined against Renal cancer cell line; method in brief: as §1
[1] = tested on: Panel leukemia (Carcinoma cell lines); assay: Lethal concentration was determined against Leukemia cell line; method in brief: as §1
Melanoma cell = assay: Lethal concentration was determined against Melanoma cell line; method in brief: as §1
Colon carcinoma cell = assay: Lethal concentration was determined against Colon cancer cell line; method in brief: as §1
CNS carcinoma cell = assay: Lethal concentration was determined against CNS cancer cell line; method in brief: as §1
Ovarian carcinoma cell = assay: Lethal concentration was determined against Ovarian cancer cell line; method in brief: as §1

Structure (SMILES): Cc1nc2c(n1C)C(=O)c1c(nc(CCl)n1C)C2=O
- LC50 (NSCLC): 12.3 µM
- LC50 (50% lethal concentration) (Renal cancer cell line): 15.8 µM
- LC50 (50% lethal concentration) [1]: 12.9 µM
- LC50 (50% lethal concentration) (Melanoma cell): 5.89 µM
- LC50 (Colon carcinoma cell): 6.31 µM
- LC50 (CNS carcinoma cell): 15.8 µM
- LC50 (50% lethal concentration) (Ovarian carcinoma cell): 25.1 µM

Structure (SMILES): CC(=O)OC1CCn2c1nc1c2C(=O)c2c(nc3n2CCC3OC(C)=O)C1=O (centres undefined)
- LC50 (NSCLC): 3.98 µM
- LC50 (50% lethal concentration) (Renal cancer cell line): 6.31 µM
- LC50 (50% lethal concentration) [1]: 2.51 µM
- LC50 (50% lethal concentration) (Melanoma cell): 2.57 µM
- LC50 (Colon carcinoma cell): 3.8 µM
- LC50 (CNS carcinoma cell): 3.16 µM
- LC50 (50% lethal concentration) (Ovarian carcinoma cell): 3.98 µM

Structure (SMILES): O=C1c2nc3n(c2C(=O)c2c1nc1n2CCC1)CCC3
- LC50 (NSCLC): 39.8 µM
- LC50 (50% lethal concentration) (Renal cancer cell line): 79.4 µM
- LC50 (50% lethal concentration) [1]: 100 µM
- LC50 (50% lethal concentration) (Melanoma cell): 15.8 µM
- LC50 (Colon carcinoma cell): 50.1 µM
- LC50 (CNS carcinoma cell): 63.1 µM
- LC50 (50% lethal concentration) (Ovarian carcinoma cell): 50.1 µM

Structure (SMILES): Cn1c(CCl)nc2c1C(=O)c1c(nc(CCl)n1C)C2=O
- LC50 (NSCLC): 4.47 µM
- LC50 (50% lethal concentration) (Renal cancer cell line): 6.31 µM
- LC50 (50% lethal concentration) [1]: 4.37 µM
- LC50 (50% lethal concentration) (Melanoma cell): 5.01 µM
- LC50 (CNS carcinoma cell): 5.01 µM
- LC50 (50% lethal concentration) (Ovarian carcinoma cell): 10 µM

Structure (SMILES): CC(=O)NC1=C(C)C(=O)c2c(nc3n2CCC3OC(C)=O)C1=O (centres undefined)
- LC50 (NSCLC): 20 µM
- LC50 (50% lethal concentration) (Renal cancer cell line): 15.8 µM
- LC50 (50% lethal concentration) [1]: 100 µM
- LC50 (50% lethal concentration) (Melanoma cell): 12.6 µM
- LC50 (Colon carcinoma cell): 31.6 µM
- LC50 (CNS carcinoma cell): 25.1 µM
- LC50 (50% lethal concentration) (Ovarian carcinoma cell): 15.8 µM
